ChEMBL document CHEMBL3526146, “In vitro and in vivo metabolism and pharmacokinetics of BMS-562086, a potent and orally bioavailable corticotropin-releasing factor-1 receptor antagonist” (Drug Metab Dispos, 2012)

Experiments:
[1] = Drug metabolism in bile duct-cannulated Sprague-Dawley rat bile assessed as BMS-572273 metabolite level at 30 mg/kg, po after 12 hrs by LC-MS/MS analysis; assay type: ADME, organism-based; set-up: dose 30 mg/kg, route oral; conditions: in vivo
Method in brief: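 Male bile-duct-cannulated Sprague-Dawley rats (n=3), fasted overnight, received 30 mg/kg by gavage in 0.5% methylcellulose. Urine and bile were collected 0-12 h and pooled by equal percentage weight across animals, then centrifuged. Supernatants were profiled by LC/MS/MS. Bile was also treated with β-glucuronidase in pH 4.8 acetate buffer, 37°C, 16 h.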

[2] = AUC (infinity) in Sprague-Dawley rat at 5 mg/kg, po; assay type: ADME, organism-based; set-up: time infinity, dose 5 mg/kg, route oral; conditions: plasma
Method in brief: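 Male Sprague-Dawley rats (n=3 per route, 0.34-0.35 kg, cannulated), fasted ~18 h pre-dose and 4 h post-dose. Dosing was 1 mg/kg IV bolus in 20% ethanol/saline via the jugular cannula, or 5 mg/kg oral gavage in 0.5% aqueous methylcellulose. Jugular blood was sampled 0-96 h. Plasma was assayed by validated LC/MS/MS (LLOQ 1.00 ng/ml), and AUC(INF) was derived by noncompartmental mixed log-linear trapezoidal analysis.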

[3] = AUC (infinity) in beagle dog at 1 mg/kg, iv; assay type: ADME, organism-based, Canis lupus familiaris; set-up: time infinity, dose 1 mg/kg, route intravenous; conditions: plasma
Method in brief: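 Male beagle dogs (n=3, 10.1-12.7 kg) in a one-way IV/PO crossover with one-week washout, fasted ~15 h pre-dose and 4 h post-dose. Dosing was 1 mg/kg IV bolus into the saphenous vein in DMA:propylene glycol:water (1:7:2), or 5 mg/kg gavage in 0.5% methylcellulose. Blood was sampled 0-96 h. Plasma was assayed by LC/MS/MS (LLOQ 1.00 ng/ml) with noncompartmental analysis; Cmax was observed directly.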

[4] = Terminal half life in beagle dog at 1 mg/kg, iv; assay type: ADME, organism-based, Canis lupus familiaris; set-up: dose 1 mg/kg, route intravenous; conditions: in vivo, read-out: beta t1/2 (converted)
Method in brief: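 Male beagle dogs (n=3), one-way IV/PO crossover with a one-week washout, fasted about 15 h before and 4 h after dosing. IV dose of 1 mg/kg as a saphenous bolus in N,N-dimethylacetamide:propylene glycol:water (1:7:2); PO dose of 5 mg/kg by gavage in 0.5% methylcellulose. Plasma sampled 0–96 h and assayed by LC/MS/MS (LLOQ 1.00 ng/ml). Noncompartmental analysis; CL = dose/AUC(INF) after IV; F from dose-normalized AUC ratio.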

[5] = Cmax in chimpanzee at 1 mg/kg, po; assay type: ADME, organism-based, Pan troglodytes; set-up: dose 1 mg/kg, route oral; conditions: in vivo
Method in brief: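 Two fasted male chimpanzees (58, 72 kg) received 1 mg/kg orally as a suspension in 0.5% methylcellulose/orange drink with 1% Tween 80 (1:1). Blood was sampled 0-96 h post-dose. Plasma was assayed by validated LC/MS/MS (LLOQ 1.00 ng/ml). Noncompartmental analysis gave AUC(INF) by the mixed log-linear trapezoidal method, with Cmax observed directly; values are mean (min, max).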

[6] = Tmax in chimpanzee at 1 mg/kg, po; assay type: ADME, organism-based, Pan troglodytes; set-up: dose 1 mg/kg, route oral; conditions: in vivo
Method in brief: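 Two male chimpanzees (58 and 72 kg), fasted overnight, dosed orally at 1 mg/kg as a suspension in 0.5% aqueous methylcellulose/Tang orange juice with 1% Tween 80 (1:1). Plasma sampled 0-96 h, parent measured by validated LC/MS/MS. Tmax taken from observed data by noncompartmental analysis; reported as median (min, max).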

[7] = Apparent permeability from apical to basolateral side in human Caco2 cells; assay type: ADME, cell-based; conditions: Caco-2
Method in brief: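 Caco-2 cells (passage 50-60) were seeded at 60,000 cells/cm2 on polycarbonate Transwells and cultured 21-25 days. Transport buffer was HBSS with 2% DMA, pH 7.4. Compound was applied apically at 25 µM at 37°C. Only monolayers with TEER 400-500 Ω cm2 at start and end were used, with mannitol as an integrity probe. Papp = (dQ/dt)/(A×C0).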

[8] = Protein binding in dog serum after 3 hrs by equilibrium dialysis; assay type: ADME, cell-free, Canis lupus familiaris; conditions: read-out: PB (converted)
Method in brief: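 Equilibrium dialysis of serum spiked to final 12.8, 25.6 and 38.5 µM against 134 mM phosphate buffer, pH 7.4, through a 10,000 Da cutoff membrane. Cells rotated at 20 rpm, 37°C, 3 h. Percent unbound taken as buffer concentration divided by serum concentration.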

[9] = Drug metabolism in beagle dog hepatocytes assessed as […] at 25 uM after 3 hrs by HPLC analysis; assay type: ADME, cell-based, Canis lupus familiaris, Hepatocyte
[10] = Drug metabolism in cynomolgus monkey cryopreserved hepatocytes assessed as […] at 25 uM after 3 hrs by HPLC analysis; assay type: ADME, cell-based, Macaca fascicularis, Hepatocyte
[11] = Oral bioavailability in chimpanzee at 1 mg/kg; conditions: Pan troglodytes, in vivo
[12] = Drug metabolism in mouse hepatocytes assessed as at 25 uM after 3 hrs by HPLC analysis

| SMILES | Drug metabolism [1] | AUC(0-inf) [2] [µM·h] | AUC(0-inf) [3] [µM·h] | half-life [4] [h] | Cmax [5] [nM] | Tmax [6] [h] | Papp A→B [7] [×10⁻⁶ cm/s] | fraction unbound at 3 h [8] | Drug metabolism [9] | Drug metabolism [10] | bioavailability [11] [%] | Drug metabolism [12] |
| --- | --- | --- | --- | --- | --- | --- | --- | --- | --- | --- | --- | --- |
| COc1ccc(-c2c(C)nn3c(O)nc(C)nc23)c(C)n1 | metabolite_detected | – | – | – | – | – | – | – | – | – | – | – |
| CC[C@@H](C)Nc1nc(C)nc2c(-c3ccc(OC)nc3C)c(C)nn12 [PEXACERFONT] | – | 5.82 | 4.3 | 43.9 | 1070 | 2 | 17 | 0.048 | metabolite_detected | metabolite_detected | 58.5 | metabolite_detected |
